Dynein transport: dynein cargo transport inhibition; z-score, hits read low; 220,000 compounds, 0.47% hits; AID 1381; 3617.4 mouse cells, GR-EGFP nuclear translocation imaging; test concentration mostly 20 µM; stimulated with dexamethasone, 1 µM; hits give low values;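 active means plate z-score of nuclear minus cytoplasmic receptor signal below a set negative limit, without overly bright fluorescence or cell loss, cut at about -3.5 in these data, passing the limit was not always enough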;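 further: z-score of nuclear minus cytoplasmic ring GR-EGFP intensity difference per well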
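Schedule: 48 h induction, then 1 h compound, then 30 min agonist, 37 °C. Buffer or medium: tetracycline-free induction medium containing charcoal-stripped FBS. Reagent: 1.0 µM final dexamethasone stimulus. Evaluation: nuclear versus cytoplasmic GR-EGFP signal, averaged per well. Signal: high-content fluorescence imaging after fixation.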
pCIP destab: lowers stability of the mouse p/CIP coactivator protein. 290,000 compounds, 0.01% hits. AID 1984. F442A p/CIP-EGFP cells, EGFP fluorescence, 16 h. decrease of EGFP signal, % at 10 µM. Q05BA5;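 active means EGFP signal decrease of at least 30% at 10 µM or well 3 SD below plate mean, unless failing retest; inactive means the rest, including hits failing retest or dose response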
CHOP inhibitor: CHOP inhibition in unfolded protein response; CHO-K1 CHOP-promoter luciferase, tunicamycin-induced, 15-18 h; inhibition, % at 10 µM; 220,000 compounds, 3.8% hits;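 active means compounds that reduced the stress-induced luciferase reporter signal by more than about 70% of percent inhibition, limit read from the data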;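 further: 0% = tunicamycin plus vehicle and 100% = wells without tunicamycin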
Beta2AR agonist: human beta-2 adrenergic receptor agonism by FAP. response, % (no concentration beside the values). AID 504454. Am2.2-beta2AR cells, FAP receptor internalization, flow cytometry. 340,000 compounds, 0.43% hits. P07550;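 active means response above a set limit, near 3 SD of response in nonfluorescent compounds, cut at about 42% in these data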
Target sequence (P07550 whole entry, looked up): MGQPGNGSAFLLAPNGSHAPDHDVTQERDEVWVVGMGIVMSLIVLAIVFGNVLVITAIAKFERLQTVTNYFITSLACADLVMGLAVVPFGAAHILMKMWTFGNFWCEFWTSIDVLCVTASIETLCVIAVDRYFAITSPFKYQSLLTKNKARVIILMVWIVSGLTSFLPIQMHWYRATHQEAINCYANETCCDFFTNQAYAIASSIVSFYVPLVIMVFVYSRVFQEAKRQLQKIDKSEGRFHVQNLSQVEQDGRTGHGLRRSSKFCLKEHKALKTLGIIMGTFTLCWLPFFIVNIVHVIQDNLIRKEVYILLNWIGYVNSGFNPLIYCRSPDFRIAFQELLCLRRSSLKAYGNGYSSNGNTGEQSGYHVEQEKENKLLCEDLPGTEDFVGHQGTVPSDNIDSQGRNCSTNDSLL
XBP1 UPR activ: activators of adaptive arm of unfolded protein response (XBP1) | CHO-XBP1 luciferase reporter, IRE1-XBP1 UPR activation, luminescence; percent of tunicamycin response, DMSO as zero | activation, % at 20 µM | 330,000 compounds, 0.33% hits | AID 463104;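 active means versus positive control, 20 µM dose yields 30% or more activation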;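 further: 100% = tunicamycin at 10 µg/mL and 0% = DMSO only wells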
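Material – CHO cell line with stable XBP1 luciferase reporter · Buffer or medium – F12 plus 10% FBS · Compound – single point, 20 µM final compound, 1% DMSO · Schedule – 16-18 h cell attachment at 37 °C, then 6 h compound exposure · Signal – Steady-Glo luminescence read · Benchmarks – high control tunicamycin 10 µg/mL final, low control DMSO vehicle only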
UPR CHOP act: apoptotic UPR (CHOP) activation; CHO-CHOP luciferase reporter, luminescence; percent of tunicamycin response over DMSO baseline; activation, % at 10 µM; 330,000 compounds, 0.34% hits;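 active means at 10 µM dose, activation of 40% or more, normalized to positive control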;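 further: 100% = tunicamycin at 10 µg/mL and 0% = DMSO alone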
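measured by = luciferase luminescence | assay system = CHO-CHOP cells, stable luciferase reporter of PERK-eIF2a-CHOP signalling | amount = 500 reporter cells seeded per well | timing = 6 h compound exposure at 37 °C after overnight seeding | controls = positive tunicamycin 10 µg/mL, negative DMSO alone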
Dynein confirm: dynein cargo transport inhibition, confirmation; calls only at 20 µM; 3617.4 GR-EGFP nuclear translocation imaging, dexamethasone-induced; shares compounds with Dynein transport; 1,000 compounds, 69% hits;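 active means inhibition of receptor movement into the nucleus at or above a set limit in both runs, with normal cell brightness and cell count; inconclusive means limit reached in only one run, brightness and count normal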;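 further: dexamethasone at 1 µM final in well for 30 min; nuclear minus cytoplasmic GR-EGFP mean intensity difference in channel 2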
Numbers without * were called inactive; i = inactive; u = inconclusive; x = not tested or not shown; + = active, no number. This is one part of a sample in which hits are shown more often than they occur.

SMILES	Dynein transport	pCIP destab	CHOP inhibitor	Beta2AR agonist	XBP1 UPR activ	UPR CHOP act	Dynein confirm
O=C(/C=C/c1cc(Br)ccc1O)c1ccco1	-4.73*	-26.5	-46.7	85.7*	2.3	3.5	i
Cc1ccc(/C=C2\CC(C)CC3=C2NC(=S)NC3c2ccc(C)cc2)cc1 (stereo unspecified)	0.111	-13.7	53.1	-0.1	-2.3	0.0	x
COc1ccc(C(=O)NC(C)C2CC3CCC2C3)cc1 (stereo unspecified)	x	-8.1	x	-1.5	-0.4	1.4	x
CCCCCCCOC(=O)C[N+](C)(C)CCOC1CC2CCC1(C)C2(C)C (stereo unspecified)	-4.55*	-13.6	92.6*	-1.4	x	x	i
Cc1ccc(C(=O)/C=C/c2ccccc2)o1	-3.73*	-1.9	-63.2	7.7	2.7	5.8	u
O=C(CSc1ncc(C(=O)O)n1-c1ccc(F)cc1)NCc1ccc2c(c1)OCO2	-0.305	-1.2	14.1	-1.8	-3.3	2.1	x
Cc1cccc(Nc2nc(N)c([N+](=O)[O-])c(N3CCN(C)CC3)n2)c1	-0.209	-4.0	4.2	-3.8	0.2	3.2	x
COc1ccc(N/C=C/c2nc(SC)nnc2C)cc1	-4.02	-20.3	13.5	-4.6	5.9	-0.6	i
Cc1ccc2nc(C)cc(C(=O)N3CCCC(CO)(Cc4ccccc4C)C3)c2c1 (stereo unspecified)	1.05	-4.6	13.5	1.4	-1.6	-1.7	x
COc1ccc(NC(=O)CNS(=O)(=O)c2ccc3nc(C)sc3c2)c(OC)c1	-0.896	10.3	19.8	-8.4	-2.7	0.8	x
OC(CN1CCC(Cc2ccc(F)cc2)CC1)c1ccc(Cl)cc1 (stereo unspecified)	x	x	-6.3	x	x	x	x
COc1ccc(Br)cc1/C=N/NC(=O)CN1CCN(Cc2ccccc2)CC1	-0.744	-12.2	0.1	-4.4	1.1	2.3	x
CC1=NN(c2nc(-c3ccc(C)cc3)cs2)C(=O)C1N=Nc1cccc(O)c1 (stereo unspecified)	3.23	-12.0	65.2	20.7	2.6	-1.0	x
CCN(CC)c1ccc2cc(-c3nc(-c4ccc(OC)cc4)cs3)c(=O)oc2c1	-5.07*	-750.5	22.2	x	-1.7	-0.3	+
COc1cc(OC)c(C#N)c(S(=O)(=O)Cc2ccccc2)c1	-1.11	0.2	18.6	-1.0	-4.3	1.7	x
COc1ccc(C(=O)C(CN2CCOCC2)c2ccccc2)cc1F (stereo unspecified)	-3.99*	-0.1	x	3.5	x	x	+
CN1CCN(S(=O)(=O)c2ccc(Sc3nnnn3-c3ccccc3)c([N+](=O)[O-])c2)CC1	-3.5*	2.2	106.9*	7.0	-8.5	25.4	+
CC(=O)c1ccc(Sc2nnnn2-c2ccccc2)c([N+](=O)[O-])c1	-4.27*	6.3	-16.8	-14.6	-2.4	1.4	i
C[C@H](CO)N1C[C@H](C)[C@@H](CN(C)C(=O)Nc2ccc3c(c2)OCO3)Oc2c(NS(=O)(=O)c3cn(C)cn3)cccc2C1=O	x	x	x	x	-3.6	0.5	x
COC(=O)[C@@H]1C[C@H]2CC[C@H](O)C[C@H]2N1Cc1ccc(C(F)(F)F)cc1	-0.0334	-5.4	9.0	1.5	0.5	-1.3	x
Cc1ccc(N2CC(C(=O)NC(C)CCc3ccccc3)CC2=O)cc1 (stereo unspecified)	x	-0.8	x	4.9	-3.4	-2.3	x
COc1ccc(N(C(=O)CCl)C(C(=O)NC2CCCCC2)c2cccnc2)cc1 (stereo unspecified)	-5.38*	0.4	-1.1	18.0	-0.8	24.9	+
O=C(NC1CCCCC1)C(c1cccnc1)N(C(=O)CCl)c1ccc(F)cc1 (stereo unspecified)	-4.43*	-6.3	88.1*	9.5	x	x	+
CCc1ccc(NS(=O)(=O)c2cccs2)cc1	-4.07	2.1	4.5	-0.7	2.0	0.3	i
CC(=O)N[C@@H](Cc1c[nH]c2ccccc12)C(=O)OCC(=O)Nc1ccc2c(c1)OCO2	x	x	x	6.0	x	x	x
Cn1c(=O)c(Nc2ccc(Cl)cc2)c2c3c(cccc31)C(=O)c1ccccc1-2	-4.31	-128.8	43.2	x	-2.0	0.9	+
